Assay results taken from ChEMBL document CHEMBL1145158, “Selective substrate-based inhibitors of mammalian dimethylarginine dimethylaminohydrolase” (J Med Chem, 2005).

Columns and labels:
[1] = Inhibition of [14C]-L-NMMA (1 umol/L) binding to dimethylarginine dimethylaminohydrolase of rat kidney homogenate
Method in brief: (§1)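 Rat kidney homogenized in PBS with PMSF 1 mM and leupeptin, pepstatin, chymostatin (5 µg/mL each), then spun; high-speed supernatant used as enzyme source (both DDAH isoforms). [14C]L-NMMA 1 µmol/L added, 1 h at 37 °C; stopped with neutral-pH Dowex resin binding unmetabolized L-NMMA. [14C]citrulline counted by scintillation. Screening at 1 mM or 100 µM; IC50 determined for actives.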

Rattus norvegicus [2] = species: Rattus norvegicus; assay: Inhibition of [14C]-L-NMMA (1 umol/L) binding to dimethylarginine dimethylaminohydrolase of rat kidney homogenate at 1 mM; method in brief: as §1
Rattus norvegicus [3] = species: Rattus norvegicus; assay: Inhibition of [14C]-L-NMMA (1 umol/L) binding to dimethylarginine dimethylaminohydrolase of rat kidney homogenate 100 uM; method in brief: as §1

SMILES | IC50 [1] [µM] | inhibition (Rattus norvegicus [2]) [%] | inhibition (Rattus norvegicus [3]) [%]
CC/N=C(\N)NCC[C@H](N)C(=O)O | 300 | 100 | 
CC(C)OCC/N=C(\N)NCC[C@H](N)C(=O)O | 301 | 97 | 
C/N=C(\N)NCC[C@H](N)C(=O)O | 1510 | 48 | 
N/C(=N\CC[C@H](N)C(=O)O)N1CCCCC1 | 264 | 74 | 
CN(C)C(=N)NCC[C@H](N)C(=O)O | 325 | 85 | 

These reach a lower IC50 [1]. Values come first.

IC50 [1] [µM] | inhibition (Rattus norvegicus [2]) [%] | inhibition (Rattus norvegicus [3]) [%] | SMILES
189 | 90 |  | COCC/N=C(\N)NCC[C@H](N)C(=O)O
189 |  | 30 | COCCN/C(N)=N/CC[C@H](N)C(=O)OC(C)C
22 |  | 100 | COCCNC(=N)NCCC[C@H](N)C(=O)O
111 |  | 64 | CCCOC(=O)[C@@H](N)CC/N=C(\N)NCCOC
20 |  | 83 | COCC/N=C(/N)NCCC[C@H](N)C(=O)OC
